# Experimental data from ChEMBL document CHEMBL3232844, “Synthesis and structure activity relationships of schweinfurthin indoles” (2014).
# Tests used:
# Assay type in all cases: functional
# [1] = Cytotoxicity against human OVCAR5 cells
# Summary of the method: (§1)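 Tested in a 60-cell-line human tumor panel screen; the read-out is growth inhibition, reported as GI50 for each cell line.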
# MOLT-4 = assay: Cytotoxicity against human MOLT4 cells; summary of the method: as §1
# MDA-MB-435 = assay: Cytotoxicity against human MDA-MB-435 cells; summary of the method: as §1
# NCI-H460 = assay: Cytotoxicity against human NCI-H460 cells; summary of the method: as §1
# SF-539 = assay: Cytotoxicity against human SF539 cells; summary of the method: as §1
# MCF7 = assay: Cytotoxicity against human MCF7 cells; summary of the method: as §1
# T47D = assay: Cytotoxicity against human T47D cells
# Summary of the method: (§2)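 Cell line run as part of the 60-cell-line screening panel; growth inhibition was reported as a GI50 for each line.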
# NCI-H322M = assay: Cytotoxicity against human NCI-H322M cells; summary of the method: as §1
# SNB-19 = assay: Cytotoxicity against human SNB19 cells; summary of the method: as §1
# DU-145 = assay: Cytotoxicity against human DU145 cells; summary of the method: as §1
# [2] = Cytotoxicity against human OVCAR3 cells; summary of the method: as §1
# MDA-MB-468 = assay: Cytotoxicity against human MDA-MB-468 cells; summary of the method: as §1
# [3] = Cytotoxicity against human UO31 cells; summary of the method: as §2
# HCC 2998 = assay: Cytotoxicity against human HCC2998 cells; summary of the method: as §1
# NCI-H226 = assay: Cytotoxicity against human NCI-H226 cells; summary of the method: as §1
# [4] = Cytotoxicity against human UACC62 cells; summary of the method: as §2
# SK-MEL-5 = assay: Cytotoxicity against human SK-MEL-5 cells; summary of the method: as §1
# [5] = Cytotoxicity against human OVCAR8 cells; summary of the method: as §1
# SN12C = assay: Cytotoxicity against human SN12C cells; summary of the method: as §1
# SF-295 = assay: Cytotoxicity against human SF295 cells; summary of the method: as §1
# [6] = Cytotoxicity against human UACC257 cells; summary of the method: as §2
# CCRF-CEM = assay: Cytotoxicity against human CCRF-CEM cells
# NCI-H23 = assay: Cytotoxicity against human NCI-H23 cells; summary of the method: as §1
# ACHN = assay: Cytotoxicity against human ACHN cells; summary of the method: as §1
# PC-3 = assay: Cytotoxicity against human PC3 cells; summary of the method: as §1
# M14 = assay: Cytotoxicity against human M14 cells; summary of the method: as §1
# SR = assay: Cytotoxicity against human SR cells; summary of the method: as §2
# SF-268 = assay: Cytotoxicity against human SF268 cells; summary of the method: as §1
# [7] = Cytotoxicity against human EKVX cells; summary of the method: as §1
# BT-549 = assay: Cytotoxicity against human BT549 cells; summary of the method: as §1
# A498 = assay: Cytotoxicity against human A498 cells; summary of the method: as §1
# SK-OV-3 = assay: Cytotoxicity against human SKOV3 cells; summary of the method: as §1
# KM12 = assay: Cytotoxicity against human KM12 cells; summary of the method: as §1
# K562 = assay: Cytotoxicity against human K562 cells; summary of the method: as §1
# SK-MEL-2 = assay: Cytotoxicity against human SK-MEL-2 cells; summary of the method: as §1
# RXF 393 = assay: Cytotoxicity against human RXF393 cells; summary of the method: as §1
# MDA-MB-231 = assay: Cytotoxicity against human MDA-MB-231 cells; summary of the method: as §1
# HL-60(TB) = assay: Cytotoxicity against human HL-60(TB) cells
# Summary of the method: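 Tested within the NCI 60-cell-line screen, with GI50 as the read-out. Values are the average of two independent experiments. The lowest concentration tested was 10 nM.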
# U-251 = assay: Cytotoxicity against human U251 cells; summary of the method: as §2
# SNB-75 = assay: Cytotoxicity against human SNB75 cells; summary of the method: as §2
# HT-29 = assay: Cytotoxicity against human HT-29 cells; summary of the method: as §1
# 786-0 = assay: Cytotoxicity against human 786-0 cells; summary of the method: as §1
# [8] = Cytotoxicity against human NCI-ADR-RES cells; summary of the method: as §1
# [9] = read-out: pLC50 (the source's name) (converted)
structure (smiles),measurement,setting,value
COc1cc(/C=C/c2cc(O)c3c(CC=C(C)C)c[nH]c3c2)cc2c1O[C@]1(C)CC[C@@H](O)C(C)(C)[C@H]1C2,GI50,[1]; OVCAR-5,15.1 µM
same,CC50,"[1]; OVCAR-5, read-out: pLC50 (the source's name) (converted)",50.1 µM
same,TGI,"[1]; OVCAR-5, read-out: pTGI (converted)",50.1 µM
same,GI50,MOLT-4,0.17 µM
same,CC50,MOLT-4; [9],50.1 µM
same,TGI,MOLT-4; read-out: pTGI (converted),50.1 µM
same,GI50,MDA-MB-435,0.676 µM
same,CC50,MDA-MB-435; [9],50.1 µM
same,TGI,MDA-MB-435; read-out: pTGI (converted),50.1 µM
same,GI50,NCI-H460,0.417 µM
same,CC50,NCI-H460; [9],50.1 µM
same,TGI,NCI-H460; read-out: pTGI (converted),50.1 µM
same,GI50,SF-539,0.0407 µM
same,CC50,SF-539; [9],2.95 µM
same,TGI,SF-539; read-out: pTGI (converted),0.257 µM
same,GI50,MCF7,0.355 µM
same,LC50,MCF7,50.1 µM
same,TGI,MCF7; read-out: pTGI (converted),3.63 µM
same,GI50,T47D,5.25 µM
same,CC50,T47D; [9],50.1 µM
same,TGI,T47D; read-out: pTGI (converted),31.6 µM
same,GI50,NCI-H322M,10.5 µM
same,CC50,NCI-H322M; [9],50.1 µM
same,TGI,NCI-H322M; read-out: pTGI (converted),50.1 µM
same,GI50,SNB-19,0.708 µM
same,CC50,SNB-19; [9],50.1 µM
same,TGI,SNB-19; read-out: pTGI (converted),50.1 µM
same,GI50,DU-145,3.55 µM
same,LC50 (50% lethal concentration),DU-145,50.1 µM
same,TGI,DU-145; read-out: pTGI (converted),50.1 µM
same,GI50,[2]; OVCAR-3,13.5 µM
same,CC50,"[2]; OVCAR-3, read-out: pLC50 (the source's name) (converted)",50.1 µM
same,TGI,"[2]; OVCAR-3, read-out: pTGI (converted)",50.1 µM
same,GI50,MDA-MB-468,0.513 µM
same,LC50,MDA-MB-468,46.8 µM
same,TGI,MDA-MB-468; read-out: pTGI (converted),9.33 µM
same,GI50,[3]; UO-31,0.269 µM
same,LC50,[3]; UO-31,50.1 µM
same,TGI,"[3]; UO-31, read-out: pTGI (converted)",1.48 µM
same,GI50,HCC 2998,3.02 µM
same,CC50,HCC 2998; [9],50.1 µM
same,TGI,HCC 2998; read-out: pTGI (converted),50.1 µM
same,GI50,NCI-H226,4.37 µM
same,CC50,NCI-H226; [9],50.1 µM
same,TGI,NCI-H226; read-out: pTGI (converted),50.1 µM
same,GI50,[4]; UACC-62,0.138 µM
same,CC50,"[4]; UACC-62, read-out: pLC50 (the source's name) (converted)",3.63 µM
same,TGI,"[4]; UACC-62, read-out: pTGI (converted)",0.407 µM
same,GI50,SK-MEL-5,0.158 µM
same,CC50,SK-MEL-5; [9],1.82 µM
same,TGI,SK-MEL-5; read-out: pTGI (converted),0.575 µM
same,GI50,[5]; OVCAR-8,12.9 µM
same,CC50,"[5]; OVCAR-8, read-out: pLC50 (the source's name) (converted)",50.1 µM
same,TGI,"[5]; OVCAR-8, read-out: pTGI (converted)",50.1 µM
same,GI50,SN12C,12 µM
same,LC50,SN12C,50.1 µM
same,TGI,SN12C; read-out: pTGI (converted),50.1 µM
same,GI50,SF-295; read-out: GI50,< 0.021 µM
same,GI50,SF-295; read-out: pGI50 (converted),0.0316 µM
same,CC50,SF-295; [9],0.513 µM
same,TGI,SF-295; read-out: pTGI (converted),0.135 µM
same,GI50,[6]; UACC-257,1.23 µM
same,CC50,"[6]; UACC-257, read-out: pLC50 (the source's name) (converted)",50.1 µM
same,TGI,"[6]; UACC-257, read-out: pTGI (converted)",50.1 µM
same,GI50,CCRF-CEM,0.148 µM
same,CC50,CCRF-CEM; [9],50.1 µM
same,TGI,CCRF-CEM; read-out: pTGI (converted),50.1 µM
same,GI50,NCI-H23,0.427 µM
same,CC50,NCI-H23; [9],50.1 µM
same,TGI,NCI-H23; read-out: pTGI (converted),22.4 µM
same,GI50,ACHN,1.48 µM
same,LC50 (concentration killing 50% of cells),ACHN,50.1 µM
same,TGI,ACHN; read-out: pTGI (converted),50.1 µM
same,GI50,PC-3,0.229 µM
same,LC50,PC-3,50.1 µM
same,TGI,PC-3; read-out: pTGI (converted),50.1 µM
same,GI50,M14,0.251 µM
same,TGI,M14; read-out: pTGI (converted),1.02 µM
same,GI50,SR,0.295 µM
same,CC50,SR; [9],50.1 µM
same,TGI,SR; read-out: pTGI (converted),50.1 µM
same,GI50,SF-268,1.02 µM
same,CC50,SF-268; [9],50.1 µM
same,TGI,SF-268; read-out: pTGI (converted),50.1 µM
same,GI50,[7],1.07 µM
same,CC50,[7]; [9],50.1 µM
same,TGI,[7]; read-out: pTGI (converted),50.1 µM
same,GI50,BT-549,0.107 µM
same,CC50,BT-549; [9],50.1 µM
same,TGI,BT-549; read-out: pTGI (converted),13.2 µM
same,GI50,A498,0.129 µM
same,CC50,A498; [9],50.1 µM
same,TGI,A498; read-out: pTGI (converted),0.724 µM
same,GI50,SK-OV-3,3.55 µM
same,LC50,SK-OV-3,50.1 µM
same,TGI,SK-OV-3; read-out: pTGI (converted),32.4 µM
same,GI50,KM12,0.275 µM
same,TGI,KM12; read-out: pTGI (converted),1.12 µM
same,GI50,K562,0.224 µM
same,CC50,K562; [9],50.1 µM
same,TGI,K562; read-out: pTGI (converted),7.76 µM
same,GI50,SK-MEL-2,0.269 µM
same,CC50,SK-MEL-2; [9],50.1 µM
same,TGI,SK-MEL-2; read-out: pTGI (converted),50.1 µM
same,GI50,RXF 393,0.0447 µM
same,LC50,RXF 393,12.9 µM
same,TGI,RXF 393; read-out: pTGI (converted),0.457 µM
same,GI50,MDA-MB-231,0.724 µM
same,LC50,MDA-MB-231,50.1 µM
same,TGI,MDA-MB-231; read-out: pTGI (converted),50.1 µM
same,GI50,HL-60(TB),0.251 µM
same,CC50,HL-60(TB); [9],50.1 µM
same,TGI,HL-60(TB); read-out: pTGI (converted),18.6 µM
same,GI50,U-251,0.151 µM
same,CC50,U-251; [9],50.1 µM
same,TGI,U-251; read-out: pTGI (converted),50.1 µM
same,GI50,SNB-75,0.055 µM
same,CC50,SNB-75; [9],50.1 µM
same,TGI,SNB-75; read-out: pTGI (converted),50.1 µM
same,GI50,HT-29,0.132 µM
same,CC50,HT-29; [9],50.1 µM
same,TGI,HT-29; read-out: pTGI (converted),2 µM
same,GI50,786-0,0.0851 µM
same,LC50 (concentration killing 50% of cells),786-0,50.1 µM
same,TGI,786-0; read-out: pTGI (converted),0.501 µM
same,GI50,[8],8.51 µM
same,CC50,[8]; [9],50.1 µM
same,TGI,[8]; read-out: pTGI (converted),50.1 µM
